Laboratory results published in ChEMBL document CHEMBL1127808, “Structure-distribution relationships for metal-labeled myocardial imaging agents: comparison of a series of cationic gallium (III) complexes with hexadentate bis(salicylaldimine) ligands” (J Med Chem, 1994).

Legend:
Format in all cases: functional
[1] = tested on: Rattus norvegicus; experiment: Retention of tracer Gallium in liver of rats after intravenous administration and Gallium-67 Bis(salicylaldimine) after 1 min
Procedure, shortened: (§1)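 Male Sprague-Dawley rats under ether anesthesia received a femoral vein bolus of no-carrier-added 67Ga complex (1–3 μCi, 0.1–0.2 mL; 5% ethanol in 0.16 M NaCl with 5–10% propylene glycol, filtered 0.2 μm). Injected dose was found by weighing the syringe. Rats were decapitated at 1 or 120 min. Organs were blotted, weighed and gamma counted against an injectate standard, giving percent injected dose per organ. Blood was taken as 7% of body mass. Mean ± SD, n = 3–4.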

[2] = tested on: Rattus norvegicus; experiment: Retention of tracer Gallium in kidney of rats after intravenous administration and Gallium-67 Bis(salicylaldimine) after 120 min; procedure, shortened: as §1
[3] = tested on: Rattus norvegicus; experiment: Retention of tracer Gallium in liver of rats after intravenous administration and Gallium-67 Bis(salicylaldimine) after 120 min; procedure, shortened: as §1
[4] = tested on: Rattus norvegicus; experiment: Retention of tracer Gallium in lung of rats after intravenous administration and Gallium-67 Bis(salicylaldimine) after 120 min; procedure, shortened: as §1
[5] = Ratio of retention of tracer Gallium in Heart to blood was determined after intravenous administration to rats after 1 min
Procedure, shortened: (§2)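 Heart-to-liver and heart-to-blood ratios were calculated from percent injected dose per gram of tissue. No-carrier-added 67Ga complex (1–3 μCi, 0.1–0.2 mL) in 5% ethanol/saline with 5–10% propylene glycol, radiochemical purity >98%, was given as a femoral vein bolus to male Sprague-Dawley rats under ether anesthesia. Rats were decapitated at 1, 15 or 120 min and tissues gamma counted. Mean ± SD, n = 3–4.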

[6] = Ratio of retention of tracer Gallium in Heart to blood was determined after intravenous administration to rats after 120 min; procedure, shortened: as §2
[7] = tested on: Rattus norvegicus; experiment: Retention of tracer Gallium in heart of rats after intravenous administration and Gallium-67 Bis(salicylaldimine) after 120 min; procedure, shortened: as §1
[8] = Ratio of retention of tracer Gallium in Heart to Liver was determined after intravenous administration to rats after 120 min; procedure, shortened: as §2
[9] = tested on: Rattus norvegicus; experiment: Retention of tracer Gallium in kidney of rats after intravenous administration and Gallium-67 Bis(salicylaldimine) after 1 min; procedure, shortened: as §1
[10] = tested on: Rattus norvegicus; experiment: Retention of tracer Gallium in blood of rats after intravenous administration and Gallium-67 Bis(salicylaldimine) after 1 min; procedure, shortened: as §1
[11] = Ratio of retention of tracer Gallium in Heart to Liver was determined after intravenous administration to rats after 1 min; procedure, shortened: as §2
[12] = tested on: Rattus norvegicus; experiment: Retention of tracer Gallium in blood of rats after intravenous administration and Gallium-67 Bis(salicylaldimine) after 120 min; procedure, shortened: as §1
[13] = Ratio of retention of tracer Gallium in Heart to blood was determined after intravenous administration to rats after 15 min; procedure, shortened: as §2
[14] = tested on: Rattus norvegicus; experiment: Retention of tracer Gallium in lung of rats after intravenous administration and Gallium-67 Bis(salicylaldimine) after 1 min; procedure, shortened: as §1
[15] = tested on: Rattus norvegicus; experiment: Retention of tracer Gallium in heart of rats after intravenous administration and Gallium-67 Bis(salicylaldimine) after 1 min; procedure, shortened: as §1
[16] = Ratio of retention of tracer Gallium in Heart to Liver was determined after intravenous administration to rats after 15 min; procedure, shortened: as §2
[17] = tested on: Rattus norvegicus; experiment: Retention of tracer Gallium in kidney of rats after intravenous administration and Gallium-67 Bis(salicylaldimine) after 1 min was determined; procedure, shortened: as §1
[18] = tested on: Rattus norvegicus; experiment: Retention of tracer Gallium in kidney of rats after intravenous administration and Gallium-67 Bis(salicylaldimine) after 120 min was determined; procedure, shortened: as §1

Row | Compound | Injected dose [1] [%] | Injected dose [2] [%] | Injected dose [3] [%] | Injected dose [4] [%] | Ratio [5] | Ratio [6] | Injected dose [7] [%] | Ratio [8] | Injected dose [9] [%] | Injected dose [10] [%] | Ratio [11] | Injected dose [12] [%] | Ratio [13] | Injected dose [14] [%] | Injected dose [15] [%] | Ratio [16] | Injected dose [17] [%] | Injected dose [18] [%]
1 | COc1ccc(/C=N/CCCNCCNCCC/N=C/c2ccc(OC)cc2O)c(O)c1 | 25.2 | 1.69 | 5.1 | 0.38 | 2.99 | 30.6 | 0.65 | 1.6 | 8.42 | 4.44 | 0.32 | 0.42 | 17.6 | 1.05 | 0.67 | 0.62 |  | 
2 | COc1cc(O)c(/C=N/CCCNCCNCCC/N=C/c2cc(C)c(OC)cc2O)cc1C | 39.5 |  | 5.3 | 0.42 | 2.1 | 30 | 0.89 | 1.92 |  | 7.79 | 0.14 | 0.61 |  | 0.79 | 0.88 |  | 5.14 | 2.74
3 | COc1cc(C)c(/C=N/CCCNCCNCCC/N=C/c2c(C)cc(OC)cc2O)c(O)c1 | 28.8 | 1.94 | 3.4 | 0.55 | 3.4 | 45.1 | 1.03 | 3.6 | 5.39 | 5.94 | 0.45 | 0.43 |  | 0.88 | 1.08 |  |  | 
4 | Oc1ccccc1/C=N/CCCNCCNCCC/N=C/c1ccccc1O | 26.7 | 1.4 | 5.3 | 0.28 | 2.15 | 12.2 | 0.41 | 0.9 | 9.84 | 4.21 | 0.2 | 0.64 | 8.3 | 1 | 0.45 | 0.51 |  | 
5 | CCOc1cc(C)c(/C=N/CCCNCCNCCC/N=C/c2c(C)cc(OCC)cc2O)c(O)c1 | 29.5 | 2.42 | 3 | 0.49 | 2.2 | 40.5 | 0.87 | 2.7 | 5.24 | 7.73 | 0.29 | 0.42 | 20.9 | 0.8 | 0.91 | 0.73 |  | 
6 | COc1ccc(O)c(/C=N/CCCNCCNCCC/N=C/c2cc(OC)ccc2O)c1 | 26.5 | 1.19 | 6.8 | 0.18 | 0.89 | 4.3 | 0.23 | 0.42 | 7.64 | 7.55 | 0.15 | 1.11 | 2.6 | 0.79 | 0.34 | 0.19 |  | 
7 | CCN(CC)c1ccc(/C=N\CC(C)(C)CNCCNCC(C)(C)C/N=C/c2ccc(N(CC)CC)cc2O)c(O)c1 | 47 | 5.17 | 11.1 | 1.31 | 0.45 | 8.1 | 0.4 | 0.5 | 4.25 | 30.6 | 0.17 | 1.06 | 1.9 | 5.3 | 0.66 | 0.13 |  | 
8 | COc1cc(O)c(/C=N\CC(C)(C)CNCCNCC(C)(C)C/N=C/c2c(O)cc(OC)cc2OC)c(OC)c1 | 50.6 | 5.4 | 3.9 | 0.64 | 1.1 | 44.5 | 1.01 | 3.24 | 8.33 | 18.8 | 0.23 | 0.45 | 9.6 | 1.63 | 1.03 | 0.32 |  | 
9 | CC(C)c1ccc(O)c(/C=N/CCCNCCNCCC/N=C/c2cc(C(C)C)ccc2O)c1 | 49.2 | 3.95 | 8.5 | 0.36 | 0.54 | 8.6 | 0.55 | 0.75 | 6.02 | 23.4 | 0.16 | 1.21 |  | 1.06 | 0.67 |  |  | 
10 | CCN(CC)c1ccc(/C=N/CCCNCCNCCC/N=C/c2ccc(N(CC)CC)cc2O)c(O)c1 | 38.1 | 4.67 | 9.7 | 0.67 | 1.22 | 9.2 | 0.65 | 0.86 | 6.33 | 11.1 | 0.24 | 1.27 | 4.5 | 1.26 | 0.69 | 0.28 |  | 
11 | COc1cc(O)c(/C=N/CCCNCCNCCC/N=C/c2c(O)cc(OC)cc2OC)c(OC)c1 | 43 | 2.17 | 3.1 | 0.52 | 2.3 | 45.6 | 0.86 | 4.1 | 5.26 | 8.49 | 0.32 | 0.33 | 18.1 | 0.92 | 1.04 | 0.56 |  | 
